# Source: PubChem BioAssay (several laboratories)
# GAA850 FXN act: activators of GAA850 frataxin (FXN) promoter. AID 540364. HEK293 lucGAA850 FXN promoter luciferase reporter, 24 h; percent of 10 µM SAHA response. activation, % at 6 µM. 360,000 tested, 0.56% active;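 active = activation above the average of all compounds screened plus 3 SD, cutoff fixed separately per campaign, cut at about 7.5% in these data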;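 also: 0% = DMSO wells and 100% = 10 µM SAHA wells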
# AHR act: activates the human aryl hydrocarbon receptor; 320,000 tested, 2.5% active; activation, % at 5 µM; P35869; AID 2796; AHR-responsive luciferase reporter cells, luminescence; in the data active = activation above about 47%;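 also: 0% = vehicle wells and 100% = reference agonist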
# SR-BI uptake up: SR-BI HDL lipid transfer activation; activation, % at 12.5 µM; AID 504775; 320,000 tested, 0.096% active; CHO ldlA[mSR-BI] cells, DiI-HDL uptake fluorescence, 3 h; 100 = double the neutral-control signal;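 active = mean replicate activation of at least 60% and every replicate at or above 60%; inconclusive = mean or all-replicate condition met, but not both; inactive = mean below 60% and not all replicates reaching 60%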;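 also: 0% = median plate neutral-control signal and 100% = twice that signal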
#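 material = CHO ldlA[mSR-BI] cells | medium = Ham's F12 with 0.5% BSA, HEPES 25 mM, pH 7.4 | reagent = fluorescent DiI-HDL, 10 µg/mL final | compound dosing = single-point compound dose | incubation = 3 h, 37 °C | measured by = bottom-read fluorescence, 550/595 nm | measure = HDL uptake via cellular fluorescence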
# GASC-1 inh: inhibitors of human GASC-1 (JMJD2C) demethylase; 330,000 tested, 0.069% active; Q9H3R0; GST-JMJD2C(1-420) H3K9me3 demethylation, DELFIA europium; inhibition, % at 2.35 µM;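 active = more than half of a compound's replicate wells show inhibition beyond 50%, single wells judged on their own value; inconclusive = some, but no more than half, of replicates pass 50% inhibition; inactive = no replicate passes 50% inhibition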;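 also: signal counts dimethyl H3K9 product captured on neutravidin plate; 0% = median of DMSO wells and 100% = 0.3 times that DMSO median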
# SR-BI DiI inh: blocks mouse SR-BI lipid uptake from DiI-HDL; Q61009; ldlA[mSR-BI] CHO cells, DiI-HDL uptake fluorescence, 3 h; inhibition, % at 12.5 µM; 320,000 tested, 0.96% active;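 active = mean replicate inhibition of at least 70% and a set share of replicates each scoring 70 or more; inconclusive = meets just one of the two criteria; inactive = fails both criteria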;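 also: 0% = median of neutral control wells and 100% = median of positive control wells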
# Target sequence (Q61009 whole entry, looked up): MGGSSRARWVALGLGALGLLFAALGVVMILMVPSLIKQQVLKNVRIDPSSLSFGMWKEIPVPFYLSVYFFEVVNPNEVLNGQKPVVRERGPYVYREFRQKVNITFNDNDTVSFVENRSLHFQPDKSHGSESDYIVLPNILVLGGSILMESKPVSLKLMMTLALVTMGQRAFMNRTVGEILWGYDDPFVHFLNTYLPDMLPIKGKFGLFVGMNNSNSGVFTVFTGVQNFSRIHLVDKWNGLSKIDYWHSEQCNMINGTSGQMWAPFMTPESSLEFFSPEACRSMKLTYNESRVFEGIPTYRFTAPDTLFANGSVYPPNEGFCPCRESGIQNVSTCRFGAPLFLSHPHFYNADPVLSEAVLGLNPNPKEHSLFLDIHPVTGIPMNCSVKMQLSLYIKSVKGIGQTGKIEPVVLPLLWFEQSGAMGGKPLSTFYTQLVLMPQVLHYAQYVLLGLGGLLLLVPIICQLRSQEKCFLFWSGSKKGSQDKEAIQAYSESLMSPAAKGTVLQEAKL
# DiI quencher: quenches DiI-HDL fluorescence, an SR-BI assay artifact; cell-free DiI-HDL fluorescence quenching, 30 min; AC50, µM (doses to about 35 µM), without a hit: top-dose activity change, negative = quenching; 470 tested, 20% active; AID 540326; shares compounds with SR-BI DiI inh;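 active = quenching, a falling signal, with AC50 below a set limit tied to the top valid dose, actives reach about 32 µM in these data; inconclusive = no clear call, values can overlap the other calls; inactive = rising signal, and the rest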
# * hit, by the source's call; i = inactive; u = inconclusive; x = no result shown. This is a sample that favours compounds with a hit; in the whole collection about 3.7% have one here.
SMILES,GAA850 FXN act,AHR act,SR-BI uptake up,GASC-1 inh,SR-BI DiI inh,DiI quencher
CN(C(=O)c1ccc2c(c1)CCN2S(C)(=O)=O)c1ccccc1,0,0,-20,-1,20,-2%
Cc1c(C(=O)N2CC3(CC(c4cccc(NC(=O)CC(c5ccccc5)c5ccccc5)c4)=NO3)C[C@@H]2C(N)=O)cc([N+](=O)[O-])cc1[N+](=O)[O-] (stereo not given in full),0,3,-14,5,14,i
C=CCNC(=O)CN1C(=O)CSc2ccc(S(=O)(=O)N3CCOCC3)cc21,0,x,x,x,x,x
C=C(CN(C)C)C(=O)c1ccc(OC2OC(COC(C)=O)C(OC(C)=O)C(OC(C)=O)C2OC(C)=O)cc1 (stereo not given),7,x,-94,x,94*,-1%
COCCCNC(=O)C1CCC(CNS(=O)(=O)c2ccc3c(c2)N(C(C)=O)CCO3)CC1 (stereo not given),1,2,46,-4,-46,x
COC(=O)c1ccccc1NC(=O)c1ccccc1OC,-1,5,-54,-32,54,x
O=C(OCCNc1ncc(C(F)(F)F)cc1Cl)c1ccc(S(=O)(=O)N2CCOCC2)cc1,0,-1,-81,9,81*,1%
O=C(Nc1ccc2c(c1)OCO2)C(c1ccccc1)N1CCC2(CC1)OCCO2 (stereo not given),1,11,24,-1,-24,x
O=C(O)c1[nH]c2ccc(Cl)cc2c1CC(=O)N1CCN(C(=O)c2ccco2)CC1,-1,5,8,0,-8,x
COC(=O)c1[nH]c2cc(OC)ccc2c1NC(=O)c1ccc2c(c1)OCO2,0,9,-72,4,72*,12µM*
CCOC(=O)C1=C(COC(=O)c2ncc(Cl)c(Cl)c2Cl)NC(=O)NC1C (stereo not given),4,3,6,-6,-6,x
COc1ccc(CCC(=O)Nc2ccc(-c3noc(-c4ccc(OC)c(OC)c4)n3)cc2)cc1,3,13,-101,-5,101*,-5%
COc1ccc(NC(=O)CN2CCN(CC(=O)Nc3ccc(OC)c(OC)c3)CC2)cc1,0,0,-72,x,u,-2%
Cc1cc(C)c(C)c(S(=O)(=O)N2CCN(CC(=O)NC(=O)NCc3ccccc3)CC2)c1C,1,3,-74,8,74*,1%
Cc1c(C(=O)Nc2cccc(Cl)c2)c2ccccn2c1CCc1ccncc1,3,x,-94,-5,94*,25µM*
COc1ccc(-c2[nH]c(-c3ccc(F)cc3)nc2SCC(=O)NC2CCCC2)cc1,-2,38,-78,-15,78*,26µM*
COc1ccc(C(=O)N2CCN(c3ccc([N+](=O)[O-])c(NCCc4ccc(OC)c(OC)c4)c3)CC2)cc1,-12,2,-74,-4,u,3%
Cc1ccc(S(=O)(=O)N(C)c2ccc(OC(=O)c3cccs3)cc2)cc1,-1,1,4,0,-4,x
CCOC(=O)Nc1ccc2c(c1)N(C(=O)C(C)N1CCCC1)c1ccccc1CC2 (stereo not given),-2,3,16,x,-16,-1%
COc1cccc(NC(=O)CSc2nnc(-c3cccc(OC(C)C)c3)n2N)c1,3,26,-12,-3,12,x
Cc1ccc(-c2sc(-c3ccccc3)nc2CC(=O)Nc2ccccc2F)cc1,2,6,-77,7,77*,5%
Cc1ccc(OCC(=O)Nc2ccc3c(c2)OCO3)c(C)c1,0,8,-4,-3,4,x
CC(NC(=O)CCCCCCN1C(=O)c2ccccc2C1=O)c1ccc2c(c1)CCCC2 (stereo not given),2,0,14,-4,-14,x
Cc1ccccc1-c1noc(-c2ccc(Cl)cc2)n1,1,33,-2,144,2,x
CCOc1ccccc1NC(=O)N1C2CCCC1CC(NC(=O)C1CC1)C2 (stereo not given),1,3,-7,11,7,0%
SMILES,GAA850 FXN act,AHR act,SR-BI uptake up,GASC-1 inh,SR-BI DiI inh,DiI quencher
N#Cc1ccc(Oc2cccc3cccnc23)c([N+](=O)[O-])c1,3,9,-2,-29,2,x
CCCNC(=O)CCn1cc(-c2ccc(OC)cc2)nc1-c1ccncc1,-1,8,-7,9,7,x
Cc1cc(C)nc(N2CCC(C(=O)N3CCN(c4cc(Cl)ccc4C)CC3)CC2)n1,-3,3,-103,14,102*,-2%
CCn1c(C)cc(/C=C2/NC(=O)N(CC(=O)Nc3cccc(C)c3)C2=O)c1C,0,11,18,-3,-18,x
O=C(Nc1ccc(-c2nc3ccccc3o2)cc1)c1cc(-n2cnnc2)ccc1Cl,-5,-7,-73,4,u,8%
O=C(C1=COCCO1)N(Cc1nnc(-c2ccccc2Cl)o1)C1CC1,1,1,-75,8,u,-3%
Cc1cccc(-c2ccc3c(c2)C2CC3CCN2C(=O)OCc2ccccc2)c1 (stereo not given),0,x,-85,x,85*,-2%
CCN(CC(=O)Nc1c(F)cccc1F)C(=O)COc1ccc2c(C)cc(=O)oc2c1,0,-4,-25,5,25,x
Cc1ccc(NC2CCCN(C(=O)C3CCCC3)C2)cc1C (stereo not given),1,34,8,3,-8,x
CCOc1ccccc1NC(=O)C(CC(C)C)NC(=O)C1CCC(C)CC1 (stereo not given),-3,4,-80,21,80*,-3%
Cc1ccc(-c2nc(CS(=O)(=O)CC(=O)NCCN3CCCC3)c(C)o2)cc1,1,3,3,-6,-3,x
COc1ccc(C(=O)NC(=S)Nc2ccccc2N2CCOCC2)cc1Br,3,32,-55,-3,55,x
CCc1nc2ccc(C(=O)Nc3ccc(OC)c(OC)c3)cn2c1N(C)Cc1nccs1,-2,x,x,x,x,x
CCc1cccc(NC(=O)c2cnn(-c3ccccc3)c2C)c1,3,-6,7,-12,-7,x
O=C(COC(=O)c1cc(Cl)nc(Cl)c1)Nc1ccc(Cl)c(S(=O)(=O)N2CCOCC2)c1,0,-2,-1,4,1,x
COc1cc(CNC(=O)c2cc(-c3cc(F)ccc3OC(C)C)n[nH]2)cc(OC)c1,0,x,x,x,x,x
CN1CCN(c2ccccc2NC(=O)c2ccc(-c3cccc([N+](=O)[O-])c3)o2)CC1,5,9,-43,-3,43,x
COc1cc(/C=C/C(=O)OCC(=O)Nc2nnc(-c3ccccc3)o2)cc(OC)c1OC,2,0,33,-2,-33,x
CCN1CCN(C(c2ccc(OC)cc2)c2nnnn2Cc2ccc3c(c2)OCO3)CC1 (stereo not given),0,0,1,13,-1,x
